Each block holds one molecule with its values, some of them ahead of it. Active and inactive are the calls of the source. The calls are words filed in the database; no cut-off is given here.
Assays:
[1] = Partition coefficient (logP); assay type: physicochemical; settings: octanol/water
Procedure, shortened: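 Compound dissolved in disodium hydrogen phosphate/citric acid buffer pH 7.4 and partitioned against equal volume octan-1-ol. Buffer-phase UV absorbance read before and after partitioning near λmax. P′ from the octanol:buffer absorbance ratio.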

Rattus norvegicus [2] = assay: Compound was evaluated in developing adjuvant arthritis model rats for its effect on paw edema; No significant effect; assay type: functional, organism-based
Procedure, shortened: (§1)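 Female Allen and Hanbury hooded rats, five per group. Right hind paw injected sc on day 0 with heat-killed M. tuberculosis in paraffin oil (5 mg/mL). Compounds given orally as sodium salts in water. Paw volumes of both hind paws measured days 1–4, 1 h after dosing. Percent inhibition taken from area under the curve of the between-paw volume difference.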

Rattus norvegicus [3] = organism: Rattus norvegicus; assay: Percent decrease in serum haptoglobin evaluated in a developing adjuvant arthritis model rats; No significant effect
Rattus norvegicus [4] = assay: Radiographic change was judged in the area of the talus joint, using an arbitrary scoring system upon termination of the test (14 days dosing of 100 mg/kg) in a model of type II collagen arthritis in the rat.; assay type: functional; settings: 336 h
Procedure, shortened: (§2)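 Type II collagen arthritis rats, eight per group, oral sodium salts daily from grouping (day 1). Hind limbs X-rayed post mortem. Tibia/talus and tarsus damage scored 0–3 per foot by two observers and averaged; left and right summed (max 6). Compared with arthritic controls by Mann–Whitney U test.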

Rattus norvegicus [5] = assay: Hepatic effect assessed by increase in liver weight after 14 days of dosing at 100 mg/kg orally.; assay type: functional
Procedure, shortened: (§3)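 Type II collagen arthritis rats, eight per group, daily oral dosing as sodium salts in water for 14 days. Liver weight recorded at termination and expressed as percentage change versus normal animals.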

Rattus norvegicus [6] = assay: Radiographic change was judged in the area of the tarsus region, using an arbitrary scoring system upon termination of the test (14 days dosing of 100 mg/kg) in a model of type II collagen arthritis in the rat.; assay type: functional; settings: 336 h; procedure, shortened: as §2
Rattus norvegicus [7] = assay: Compound was evaluated in developing adjuvant arthritis model rats for its effect on paw edema.; assay type: functional; design: concentration or dose not given beside the values; procedure, shortened: as §1
Rattus norvegicus [8] = assay: Hepatic effect assessed by increase in catalase levels after 14 days of dosing at 100 mg/kg orally.; assay type: functional
Procedure, shortened: (§4)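 Type II collagen arthritis rats, eight per group, given oral sodium salts daily for 14 days. At termination liver homogenized in ice-cold 0.25 M sucrose and spun 2000 rpm 10 min. Catalase followed by decline in A240 from H2O2 breakdown, expressed as first-order rate constant K. Result given as % change versus normals.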

Rattus norvegicus [9] = organism: Rattus norvegicus; assay: Percent decrease in serum haptoglobin evaluated in a developing adjuvant arthritis model rats.
Rattus norvegicus [10] = assay: Hepatic effect assessed by increase in catalase levels after 14 days of dosing at 50 mg/kg orally.; assay type: functional; procedure, shortened: as §4
Rattus norvegicus [11] = assay: Radiographic change was judged in the area of the tarsus region, using an arbitrary scoring system upon termination of the test (14 days dosing of 50 mg/kg) in a model of type II collagen arthritis in the rat.; assay type: functional; settings: 336 h; procedure, shortened: as §2
Rattus norvegicus [12] = assay: Hepatic effect assessed by increase in liver weight after 14 days of dosing at 50 mg/kg orally.; assay type: functional; procedure, shortened: as §3
Rattus norvegicus [13] = assay: Radiographic change was judged in the area of the talus joint, using an arbitrary scoring system upon termination of the test (14 days dosing of 50 mg/kg) in a model of type II collagen arthritis in the rat.; assay type: functional; settings: 336 h; procedure, shortened: as §2

SMILES: CC(C)(OCc1cccc(-c2ccc(Cl)cc2)n1)C(=O)O
- logP [1]: 0.69
- inhibition (Rattus norvegicus [2]): inactive
- Decrease (Rattus norvegicus [3]): inactive

SMILES: CC(C)(OCc1cc(-c2ccc(Cl)cc2)[nH]n1)C(=O)O
- logP [1]: 0.36
- inhibition (Rattus norvegicus [2]): inactive
- Decrease (Rattus norvegicus [3]): inactive

SMILES: CC(C)(OCc1cc(-c2ccc(Cl)cc2)on1)C(=O)O
- inhibition in vivo at 100 mg/kg (Rattus norvegicus [4]): 24%
- Change (Rattus norvegicus [5]): 41%
- logP [1]: 0.46
- Decrease (Rattus norvegicus [9]): 34%
- inhibition in vivo at 100 mg/kg (Rattus norvegicus [6]): 42%
- Inhibition (Rattus norvegicus [7]): 64%
- Change (Rattus norvegicus [8]): 140%

SMILES: Cc1oc(-c2ccc(Cl)cc2)nc1COC(C)(C)C(=O)O
- inhibition in vivo at 100 mg/kg (Rattus norvegicus [4]): 65%
- Change (Rattus norvegicus [5]): 2%
- logP [1]: 0.52
- inhibition in vivo at 100 mg/kg (Rattus norvegicus [6]): 54%
- Inhibition (Rattus norvegicus [7]): 67%
- Decrease (Rattus norvegicus [3]): inactive
- Change (Rattus norvegicus [8]): 60%

SMILES: CC(C)(OCc1ccc(-c2ccc(Cl)cc2)nn1)C(=O)O
- logP [1]: -0.15
- inhibition (Rattus norvegicus [2]): inactive
- Decrease (Rattus norvegicus [3]): inactive

SMILES: CC(C)(OCc1ncsc1-c1ccc(Cl)cc1)C(=O)O
- logP [1]: 0.23
- inhibition (Rattus norvegicus [2]): inactive
- Decrease (Rattus norvegicus [3]): inactive

SMILES: CC(C)(OCc1cc2cc(Cl)ccc2o1)C(=O)O
- logP [1]: -0.57
- Inhibition (Rattus norvegicus [7]): 39%
- Decrease (Rattus norvegicus [3]): inactive

SMILES: CC(C)(OCc1coc2ccc(Cl)cc12)C(=O)O
- logP [1]: -0.54
- inhibition (Rattus norvegicus [2]): inactive
- Decrease (Rattus norvegicus [3]): inactive

Second part, led by results:

- logP [1]: 0.11
SMILES: CC(C)(OCc1cnc(-c2ccc(Cl)cc2)o1)C(=O)O
- inhibition in vivo at 100 mg/kg (Rattus norvegicus [4]): 42%
- Change (Rattus norvegicus [5]): 16%
- inhibition in vivo at 100 mg/kg (Rattus norvegicus [6]): 41%
- Inhibition (Rattus norvegicus [7]): 33%
- Decrease (Rattus norvegicus [3]): inactive
- Change (Rattus norvegicus [8]): 11%

- logP [1]: 0.04
SMILES: CC(C)(OCc1cnn(-c2ccc(Cl)cc2)c1)C(=O)O
- Change (Rattus norvegicus [10]): 180%
- inhibition in vivo at 50 mg/kg (Rattus norvegicus [11]): 18%
- Change (Rattus norvegicus [12]): 70%
- Decrease (Rattus norvegicus [9]): 37%
- Inhibition (Rattus norvegicus [7]): 76%
- inhibition in vivo at 50 mg/kg (Rattus norvegicus [13]): 15%

- logP [1]: 0.15
SMILES: CC(C)(OCc1nc(-c2ccc(Cl)cc2)co1)C(=O)O
- inhibition in vivo at 100 mg/kg (Rattus norvegicus [4]): 63%
- Change (Rattus norvegicus [5]): 19%
- Decrease (Rattus norvegicus [9]): 9%
- inhibition in vivo at 100 mg/kg (Rattus norvegicus [6]): 39%
- Inhibition (Rattus norvegicus [7]): 69%
- Change (Rattus norvegicus [8]): 68%

- logP [1]: 0
SMILES: CC(C)(OCc1ccn(-c2ccc(Cl)cc2)n1)C(=O)O
- Change (Rattus norvegicus [10]): 90%
- inhibition in vivo at 50 mg/kg (Rattus norvegicus [11]): 32%
- Change (Rattus norvegicus [12]): 13%
- Decrease (Rattus norvegicus [9]): 30%
- Inhibition (Rattus norvegicus [7]): 46%
- inhibition in vivo at 50 mg/kg (Rattus norvegicus [13]): 48%

- logP [1]: 0.66
SMILES: CC(C)(OCc1csc(-c2ccc(Cl)cc2)n1)C(=O)O
- Decrease (Rattus norvegicus [9]): 16%
- Inhibition (Rattus norvegicus [7]): 81%

- logP [1]: 0.23
SMILES: CC(C)(OCc1scnc1-c1ccc(Cl)cc1)C(=O)O
- inhibition (Rattus norvegicus [2]): inactive
- Decrease (Rattus norvegicus [3]): inactive

- logP [1]: 0.23
SMILES: CC(C)(OCc1coc(-c2ccc(Cl)cc2)n1)C(=O)O
- inhibition in vivo at 100 mg/kg (Rattus norvegicus [4]): 59%
- Change (Rattus norvegicus [5]): 19%
- Decrease (Rattus norvegicus [9]): 40%
- inhibition in vivo at 100 mg/kg (Rattus norvegicus [6]): 44%
- Inhibition (Rattus norvegicus [7]): 84%
- Change (Rattus norvegicus [8]): 52%

- logP [1]: 0.08
SMILES: Cn1cc(-c2ccc(Cl)cc2)nc1COC(C)(C)C(=O)O
- inhibition (Rattus norvegicus [2]): inactive
- Decrease (Rattus norvegicus [3]): inactive

- logP [1]: 0.15
SMILES: CC(C)(OCc1ncc(-c2ccc(Cl)cc2)o1)C(=O)O
- inhibition in vivo at 100 mg/kg (Rattus norvegicus [4]): 36%
- Change (Rattus norvegicus [5]): 3%
- Decrease (Rattus norvegicus [9]): 17%
- inhibition in vivo at 100 mg/kg (Rattus norvegicus [6]): 24%
- Inhibition (Rattus norvegicus [7]): 40%
- Change (Rattus norvegicus [8]): -10%

- logP [1]: 0.36
SMILES: CC(C)(OCc1cc(-c2ccc(Cl)cc2)no1)C(=O)O
- inhibition in vivo at 100 mg/kg (Rattus norvegicus [4]): 60%
- Change (Rattus norvegicus [5]): 47%
- Decrease (Rattus norvegicus [9]): 37%
- inhibition in vivo at 100 mg/kg (Rattus norvegicus [6]): 47%
- Inhibition (Rattus norvegicus [7]): 72%
- Change (Rattus norvegicus [8]): 73%

— ChEMBL document CHEMBL1125255, “Romazarit: a potential disease-modifying antirheumatic drug” (J Med Chem, 1991)
